What was measured:
[1] = folding enthalpy; higher = less favourable; fluorescence melt of hairpins on a sequencing array, two-state fit; conditions: sodium 0.088 M
Outline: (§1)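 To match UV melts, fitted temperatures were raised by 9.35 °C. These fits were bootstrapped two-state models that gave melting temperature and folding enthalpy, combined by inverse variance over four replicates. The input was normalised Cy3 fluorescence of library hairpins with annealed Cy3 and quencher oligos on a sequenced MiSeq flow cell, imaged in 50 mM Na-HEPES pH 8.0, 25 mM NaCl in 2.5 °C steps up to 60 °C.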

[2] = melting temperature; fluorescence melt of hairpins on a sequencing array, two-state fit, raised by 9.35 °C to match UV melts; conditions: sodium 0.088 M
Outline: as §1

Sequence	folding enthalpy [1] [kcal/mol]	Tm [2] [°C]
GAGCGGGGAAACCCGTTC ((.((((....)))).))	-20.1	53
GCAACCGGAAACGGCTGC (((.(((....))).)))	-40.9	53
GCTACGCGAAAGCGCTGC ((..(((....)))..))	-15.2	43.5
GTCTCAGGAAACTGAGAC (((((((....)))))))	-46.1	59.5
GTCCCCCGAAAGGGTGAC (((.(((....))).)))	-28.1	52.5
GGTATTGGAAACAACACC (((.(((....))).)))	-31.9	32.2
GCGTTCGAAAGAAGCCGC ((((((....)))..)))	-22.7	35.9
GATCATGTTGATGATC ((((((....))))))	-41.2	48.4
GATTCGGAAACGAATC ((((((....))))))	-32.2	58.6
GCATGGCGAAAGCCTGC (((.(((....))))))	-27	63.8
GGAAGAGGAAACTTTTCC ((((.((....)).))))	-15.8	32.8
GCCTTGCCGAAAGGCGGC (((..(((....))))))	-10.8	67.5
GTAAGCGAAAGCTATAC ((((((....))).)))	-14.9	33.8
GCTTGTGGAAACACAAGC (((((((....)))))))	-39.9	63.9
CGAGGCGGAAACGCTCG (((.(((....))))))	-20.5	51
GGTATAGCGAAAGCTACC (((..(((....))))))	-15.4	39.6
GCATACGGAAACGTGTGC (((.(((....))).)))	-50.6	55
GATCGTTATAACGATC ((((((....))))))	-40.1	56.7
GCTTCGCGAAAGCGCGGC ((..(((....)))..))	-18.8	39.6
GGCCCTCGAAAGAGTGCC (((.(((....))).)))	-44.1	53.3
GATCGTGAGTACGATC ((((((....))))))	-31.4	54
GTTATCTCGAAAGAGAAC (((..(((....))))))	-11.8	29.8
GCTTCCGAAAGGAGCAGC ((((((....)))..)))	-15.2	41.7
GAGGACACGAAAGTGCTC (((..(((....))))))	-14.4	35.9

Sequence	folding enthalpy [1] [kcal/mol]	Tm [2] [°C]
GACAATGAAAATTGTC ((((((....))))))	-31.3	51.6
GGTTATGGAAACATAACC (((((((....)))))))	-41.1	55.6
GTGTCAGGAAACTGACGC (.(((((....))))).)	-40.5	55.4
GATCCGATGACGGATC ((((((....))))))	-35.4	58.2
GCGAAGCGAAAGCACCGC (((..((....))..)))	-9.92	43.8
GATCGGTTACCGATC ((((((...))))))	-36.1	59.3
GCTAAGCGAAAGCTGGGC ((..(((....)))..))	-17.7	52.9
GTCGCGTCGAAAGACGAC (((..(((....))))))	-8.6	35.5
GATCAAAATCTTGATC ((((((....))))))	-27.8	39.9
GATCCGTCTACGGATC ((((((....))))))	-45.5	63.7
GCGAGAGGAAACTTTCGC ((((.((....)).))))	-33.8	48.8
GCGCGCGAAAGCGTACGC ((((((....)))..)))	-17.5	61.5
GCAGGGAAACCTGC (((((....)))))	-28.1	62.7
GGCTGCGAAAGCACGGCC ((((((....)))..)))	-23.4	53.5
GATCTCGTGGAGATC ((((((...))))))	-39	54.5
GGCGAAGCGAAAGCTGCC (((..(((....))))))	-17.7	52.8
GATCAGCCAACTGATC ((((((....))))))	-33.8	49.6
GCGCCGCGAAAGCAGGGC ((.(.((....)).).))	-13.1	57.4
GTCGTCGAAAGACTTGAC ((((((....)))..)))	-17	38.4
GAGTAGACGAAAGTCCTC (((..(((....))))))	-14.1	32.8
GCCTCCGCGAAAGCGGGC (((..(((....))))))	-5.39	52.2
GTTCTGGGAAACCGGAAC ((((.((....)).))))	-41.5	50.9
AAAGCGAAAGCTTT (((((....)))))	-15.5	63.4
GTAAGCGCGAAAGCGTAC (((..(((....))))))	-9.28	28.8

Sequence	folding enthalpy [1] [kcal/mol]	Tm [2] [°C]
GCGTCTACACGC ((((....))))	-25.9	51.4
GGATTGGGAAACTAATCC (((((.(....).)))))	-33.9	43.5
GAGTTCCGAAAGGATCTC (((.(((....))).)))	-29.3	47.3
GCAGTCTCGAAAGAGTGC (((..(((....))))))	-25.4	45.8
GATCCGCCGACGGATC ((((((....))))))	-38	58.3
GTTGACGAAAGTCCAAC ((((((....))).)))	-17.7	40.9
GCGGTACCCCGC ((((....))))	-21.6	54.5
GCATAGCGAAAGCGCTGC (((..((....))..)))	-16.5	51.3
GCGGAGTTCCGC ((((....))))	-23.4	59.6
GCGGAGCGAAAGCCGCGC (((..((....))..)))	-21.1	66.1
CCCTAGAAATAGGG (((((....)))))	-20.7	38.2
GGCATCGAAAGATGGGCC ((((((....)))..)))	-19.2	46.8
CTAGAGAAATCTAG (((((....)))))	-7.95	26.2
GCGTCTATACGC ((((....))))	-25	54.6
GCGCGACGAAAGTCACGC (((.(((....))).)))	-36.3	68.9
GAGGATGAAAATCCTC ((((((....))))))	-37	54.7
GCGTGAGGAAACTTGCGC (((..((....))..)))	-30.9	48.3
GGTAGTGGAAACACTATC (.(((((....))))).)	-23.4	43.5
GGGTGTCGAAAGACCCC (((.(((....))))))	-35.6	56.4
GCAGCCCCGAAAGGGTGC (((..(((....))))))	-16.5	53.4
GATCCCGAAAGGGTATC ((((((....))).)))	-15.8	45.5
GTCATCCGAAAGGAAGAC (((.(((....))).)))	-29.9	49.3
GTCTACGAAAGTAGCGAC ((((((....)))..)))	-17.6	47
GGGCGTCCGAAAGGACCC (((..(((....))))))	-13.9	57.8

Sequence	folding enthalpy [1] [kcal/mol]	Tm [2] [°C]
GGCAAGAAATTGCC (((((....)))))	-33.2	53
GATCCGCGAAAGCGAATC (((.(((....))).)))	-20.2	49.2
GTTTTCGAAAGAACAAC ((((((....))).)))	-12.2	30.5
GACGCAGGAAACCGCGTC (((((.(....).)))))	-37.3	56.9
GTCCACGGAAACGTGAAC ((.((((....)))).))	-18.1	45.5
GTCATACGAAAGTACGAC (((.(((....))).)))	-28.7	42.9
GATCTCCATGGAGATC ((((((....))))))	-42	57.4
GCACTGGGAAACCAGCAC (..((((....))))..)	-10.1	27.3
GGCAAGCGAAAGCTCGCC (((.(((....))).)))	-22.9	59.7
GATTAACGAAAGTTATC (((.(((....))))))	-13.2	31.3
GATCCAATTTGGATC ((((((...))))))	-39.8	51.1
GGATGGCGAAAGCCGTCC (((.(((....))).)))	-28.8	68.8
GGGTACGAAAGTATACCC ((((((....)))..)))	-25.9	43.9
GCACCGCGAAAGCCGCGC ((.(.((....)).).))	-16.8	41.4
GACACAGCGAAAGCTGTC (((..(((....))))))	-8.05	32.3
GTACTCTCGAAAGAGTAC (((..(((....))))))	-36.9	52.5
GCCACCGAAAGGTCGGC ((((((....))).)))	-29.9	59
GCCAAGCGAAAGCAAGGC (((..((....))..)))	-23.7	59.2
GTCATGGGAAACCACGAC (((.(((....))).)))	-31.9	39.9
GTCCTCGAAAGAGCGGAC ((((((....)))..)))	-22.1	36.1
GATCGGTGGCCGATC ((((((...))))))	-33.8	55.9
